ChEMBL document CHEMBL1127674, “Enhanced brain delivery of an anti-HIV nucleoside 2'-F-ara-ddI by xanthine oxidase mediated biotransformation” (J Med Chem, 1994)

What was measured:
Mus musculus [1] = assay: Apparent volume of distribution in mice after oral administration of 100 mg/kg of dose; type: ADME, organism-based; design: dose 100 mg/kg, route oral; conditions: in vivo
How it was run: (§1)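 Female NIH-Swiss mice, 24–28 g. Compounds dissolved in physiological saline at 15 mg/mL and given once, either intragastrically or iv via tail vein over 30 s, at 100 or 106.8 mg/kg (equimolar). Three mice per time point, killed by heart puncture under ether. Serum and brain stored at -20 °C. Brain homogenized 1:1 (g:mL) in isotonic phosphate buffer, pH 7.4. Analysis by reversed-phase HPLC with UV at 260 nm and an internal standard. Noncompartmental pharmacokinetics, AUC by Lagrange polynomial integration.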

[2] = Bioavailability after oral administration of 100 mg/kg of dose in mouse; type: ADME, organism-based; conditions: in vivo
How it was run: (§2)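 Single-dose pharmacokinetics in female NIH-Swiss mice given the compound in saline, either intragastrically or iv via tail vein over 30 s. Three mice sampled per time point. Serum or brain homogenate assayed by HPLC-UV at 260 nm. AUC calculated by Lagrange polynomial integration. Bioavailability taken as the ratio of oral to iv AUC.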

Mus musculus [3] = assay: Bioavailability in mouse brain after intravenous administration of 105.1 mg/kg of dose; type: ADME, organism-based; conditions: in vivo
[4] = Half-life in mouse brain after oral administration of 100 mg/kg of dose; type: ADME, organism-based; design: dose 100 mg/kg, route oral; how it was run: as §1
Mus musculus [5] = assay: Apparent clearance in mice after intravenous administration of 105.1 mg/kg of dose; type: ADME, organism-based; design: dose 105.1 mg/kg, route intravenous; conditions: in vivo
[6] = Half-life in mouse brain after intravenous administration of 100 mg/kg of dose
Mus musculus [7] = assay: Bioavailability in mouse brain after oral administration of 100 mg/kg of dose; type: ADME, organism-based; conditions: in vivo; how it was run: as §2
[8] = Half-life in mouse serum after oral administration of 100 mg/kg of dose; type: ADME, organism-based; design: dose 100 mg/kg, route oral; how it was run: as §1
[9] = Half-life in mouse serum after intravenous administration of 100 mg/kg of dose
[10] = Apparent volume of distribution in mice after intravenous administration of 105.1 mg/kg of dose; type: ADME, organism-based; design: dose 105.1 mg/kg, route intravenous; conditions: mouse, in vivo, read-out: Vss
Mus musculus [11] = assay: Apparent clearance in mice after oral administration of 100 mg/kg of dose; type: ADME, organism-based; design: dose 100 mg/kg, route oral; conditions: in vivo; how it was run: as §1
Mus musculus [12] = assay: Bioavailability in mouse serum after intravenous administration of 105.1 mg/kg of dose; type: ADME, organism-based; conditions: in vivo
Mus musculus [13] = assay: Bioavailability in mouse serum after oral administration of 100 mg/kg of dose; type: ADME, organism-based; conditions: in vivo
Mus musculus [14] = assay: Bioavailability in mouse serum after oral administration of equimolar doses of ( 2'F-ara-ddI + 2'F-ara-ddP); type: ADME, organism-based; conditions: in vivo
[15] = Evaluated for the maximum serum concentration administered at 1 hour in mice; type: ADME, organism-based; conditions: mouse
How it was run: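 Serum drug level in female NIH-Swiss mice after a single intragastric dose in saline, 100 mg/kg for the prodrug or an equimolar dose for the parent. Blood drawn by heart puncture under ether, three mice per time point. Serum analyzed by reversed-phase HPLC with UV at 260 nm; detection limit 50–100 ng/mL. Peak concentration read from the concentration–time profile and given as mean ± SD.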

Mus musculus [16] = assay: Bioavailability in mouse brain after intravenous administration of equimolar doses of ( 2'F-ara-ddI + 2'F-ara-ddP); type: ADME, organism-based; conditions: in vivo
Mus musculus [17] = assay: Bioavailability in mouse serum after intravenous administration of equimolar doses of ( 2'F-ara-ddI + 2'F-ara-ddP); type: ADME, organism-based; conditions: in vivo
Mus musculus [18] = assay: Bioavailability in mouse brain after oral administration of equimolar doses of ( 2'F-ara-ddI + 2'F-ara-ddP); type: ADME, organism-based; conditions: in vivo; how it was run: as §2

Compound | Vss (Mus musculus [1]) | bioavailability [2] | AUC (Mus musculus [3]) | half-life [4] | CI (Mus musculus [5]) | half-life [6] | AUC (Mus musculus [7]) | half-life [8] | half-life [9] | Vd [10] | CI (Mus musculus [11]) | AUC (Mus musculus [12]) | AUC (Mus musculus [13]) | AUC (Mus musculus [14]) | Cmax [15] | AUC (Mus musculus [16]) | AUC (Mus musculus [17]) | AUC (Mus musculus [18])
OCC1CC(F)C(n2cnc3cncnc32)O1 (configuration not stated) | 2.32 L/kg | 60.7% | 120 uM L | 39 min | 1.76 L/h/kg | 25.2 min | 32.3 uM L | 47.4 min | 24 min | 1.12 L/kg | 2.9 L/h/kg | 252 uM L | 153 uM L |  |  |  |  | 
OCC1CC(F)C(n2cnc3c(O)ncnc32)O1 (configuration not stated) | 14.5 L/kg |  |  |  |  |  |  | 257 min |  |  | 2.88 L/h/kg |  | 154 uM L | 134 uM L | 48.1 µM | 48 uM L | 132 uM L | 47.9 uM L
